Data reported in ChEMBL document CHEMBL1255201, “A novel arylethynyltriazole acyclonucleoside inhibits proliferation of drug-resistant pancreatic cancer cells” (2010).

System: MIA PaCa-2
Assay: Growth inhibition of human MIAPaCa2 cells after 48 hrs by MTT assay
Type: functional
How it was run: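 Cells seeded at 15,000/well, attached overnight, then medium replaced with fresh medium alone (control) or medium containing compound; 48 h at 37 °C, 5% CO2. Viable cells quantified by MTT colorimetric assay.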

## Nc1ccn([C@@H]2O[C@H](CO)[C@@H](O)C2(F)F)c(=O)n1 [GEMCITABINE]
  inhibition (INH): 30%
